# Results published in ChEMBL document CHEMBL1287772, “Synthesis and structure-activity relationship of tetrahydropyrazolopyrimidine derivatives--a novel structural class of potent calcium-sensing receptor antagonists” (Bioorg Med Chem, 2010).
# Biological target: T1, Extracellular calcium-sensing receptor (Homo sapiens, UniProt P41180)
# T1 sequence (P41180 whole entry): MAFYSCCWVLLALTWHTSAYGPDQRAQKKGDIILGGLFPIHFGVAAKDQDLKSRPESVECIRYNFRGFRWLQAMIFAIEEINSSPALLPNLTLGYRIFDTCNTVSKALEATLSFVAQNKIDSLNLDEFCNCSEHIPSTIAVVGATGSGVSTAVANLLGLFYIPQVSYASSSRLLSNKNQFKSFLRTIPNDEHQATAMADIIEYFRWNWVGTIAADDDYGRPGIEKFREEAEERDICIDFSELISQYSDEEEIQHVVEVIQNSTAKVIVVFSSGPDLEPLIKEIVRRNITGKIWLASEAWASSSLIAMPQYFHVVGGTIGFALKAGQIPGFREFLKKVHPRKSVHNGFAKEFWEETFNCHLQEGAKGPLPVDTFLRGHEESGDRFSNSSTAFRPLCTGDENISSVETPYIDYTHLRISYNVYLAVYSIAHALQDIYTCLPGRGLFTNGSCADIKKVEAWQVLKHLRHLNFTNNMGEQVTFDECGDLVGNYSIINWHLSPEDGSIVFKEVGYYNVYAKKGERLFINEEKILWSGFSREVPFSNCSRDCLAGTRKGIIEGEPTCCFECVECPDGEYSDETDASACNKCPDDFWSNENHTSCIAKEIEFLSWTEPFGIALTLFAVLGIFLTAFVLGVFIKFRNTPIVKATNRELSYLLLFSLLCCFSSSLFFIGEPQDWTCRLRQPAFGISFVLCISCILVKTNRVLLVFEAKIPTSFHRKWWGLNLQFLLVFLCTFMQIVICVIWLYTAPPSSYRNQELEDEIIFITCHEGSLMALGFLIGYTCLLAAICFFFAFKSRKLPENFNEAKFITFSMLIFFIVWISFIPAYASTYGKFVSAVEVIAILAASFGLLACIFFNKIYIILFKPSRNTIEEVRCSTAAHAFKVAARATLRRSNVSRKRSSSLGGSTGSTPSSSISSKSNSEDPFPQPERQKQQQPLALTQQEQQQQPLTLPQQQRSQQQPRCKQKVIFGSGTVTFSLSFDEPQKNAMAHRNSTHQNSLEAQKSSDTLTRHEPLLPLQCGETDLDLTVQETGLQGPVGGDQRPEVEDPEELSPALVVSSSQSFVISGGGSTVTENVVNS
# Experiment: Antagonist activity at CaSR expressed in CHO cells assessed as [35S]-GTPgammaS binding by scintillation counting
# Type: functional, cell-based
# Details: not given
row,SMILES,IC50
1,COc1ccc([C@@H]2C[C@H](C(F)(F)F)n3ncc(C(=O)NC45CC6CC(CC(C6)C4)C5)c3N2)cc1,> 10 µM
2,O=C(NC12CC3CC(CC(C3)C1)C2)c1cnn2c(C(F)(F)F)cc(-c3ccccc3)nc12,> 10 µM
3,CN1c2c(C(=O)NC34CC5CC(CC(C5)C3)C4)cnn2[C@@H](C(F)(F)F)C[C@H]1c1ccccc1,> 10 µM
4,CC(C)(C)[C@@H]1C[C@H](C(F)(F)F)n2ncc(C(=O)NC34CC5CC(CC(C5)C3)C4)c2N1,> 10 µM
5,O=C(NC12CC3CC(CC(C3)C1)C2)c1cnn2c1NCC[C@@H]2C(F)(F)F,> 10 µM
6,O=C(NC12CC3CC(CC(C3)C1)C2)c1cnn2c1N[C@H](c1cccnc1)C[C@@H]2C(F)(F)F,> 10 µM
7,O=C(NC12CC3CC(CC(C3)C1)C2)c1cnn2c1N[C@H](c1ccccc1)CC2,5.3 µM
8,CCc1ccc([C@@H]2C[C@H](C(F)(F)F)n3ncc(C(=O)NC45CC6CC(CC(C6)C4)C5)c3N2)cc1,> 10 µM
9,C[C@@H]1C[C@H](c2ccccc2)n2ncc(C(=O)NC34CC5CC(CC(C5)C3)C4)c2N1,> 10 µM
10,O=C(Nc1cnn2c1N[C@H](c1ccccc1)C[C@@H]2C(F)(F)F)C12CC3CC(CC(C3)C1)C2,> 10 µM
11,FC(F)(F)[C@H]1C[C@@H](c2ccccc2)Nc2c(CNC34CC5CC(CC(C5)C3)C4)cnn21,> 10 µM
12,O=C(NC12CC3CC(CC(C3)C1)C2)c1cnn2c1N[C@H](c1ccc(Cl)cc1)C[C@@H]2C(F)(F)F,> 10 µM

# Now those with a lower IC50, led by results:
row,IC50,SMILES
1,0.7 µM,O=C(NC12CC3CC(CC(C3)C1)C2)c1cnn2c1N[C@H](c1ccccc1)C[C@@H]2c1ccccc1
2,0.58 µM,CC1(C)C=C(c2ccccc2)Nc2c(C(=O)NC34CC5CC(CC(C5)C3)C4)cnn21
3,0.4 µM,O=C(NC12CC3CC(CC(C3)C1)C2)c1cnn2c1N[C@H](c1ccco1)C[C@@H]2C(F)(F)F
4,0.32 µM,O=C(NC12CC3CC(CC(C3)C1)C2)c1cnn2c1N[C@H](c1cccc(Cl)c1)C[C@@H]2C(F)(F)F
5,0.11 µM,O=C(NC12CC3CC(CC(C3)C1)C2)c1cnn2c1N[C@H](c1ccccc1Cl)C[C@@H]2C(F)(F)F
6,0.097 µM,O=C(OC12CC3CC(CC(C3)C1)C2)c1cnn2c1N[C@H](c1ccccc1)C[C@@H]2C(F)(F)F
7,0.076 µM,C[C@H]1C[C@@H](c2ccccc2)Nc2c(C(=O)NC34CC5CC(CC(C5)C3)C4)cnn21
8,0.04 µM,O=C(NC12CC3CC(CC(C3)C1)C2)c1cnn2c1N[C@H](c1ccccc1)C[C@@H]2C(F)(F)F
9,0.01 µM,CC1(C)C[C@@H](c2ccccc2)Nc2c(C(=O)NC34CC5CC(CC(C5)C3)C4)cnn21

# Test system: not listed separately
# Experiment: Cmax in Crl:CD(SD) rat at 10 mg/kg, po administered with 0.5% methylcellulose suspension
# Type: ADME, organism-based
# Parameters: dose 10 mg/kg, route oral
# Details: in vivo
# Procedure, shortened: (§1)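 Nonfasted male rats, 8 weeks old, n = 3, single oral dose 10 mg/kg. Blood sampled at 0.25, 0.5, 1, 2, 4, 8 and 24 h and spun to plasma. Plasma deproteinized with acetonitrile, supernatant diluted in 0.01 mol/L ammonium acetate, re-centrifuged, assayed by HPLC. Mean ± SD reported.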
row,SMILES,Cmax
1,CC1(C)C[C@@H](c2ccccc2)Nc2c(C(=O)NC34CC5CC(CC(C5)C3)C4)cnn21,0.064 µg/mL

# Test system: not listed separately
# Experiment: Cmax in Crl:CD(SD) rat at 10 mg/kg, po administered with solubilized reagent
# Type: ADME, organism-based
# Parameters: dose 10 mg/kg, route oral
# Details: in vivo
# Procedure, shortened: as §1
row,SMILES,Cmax
1,CC1(C)C[C@@H](c2ccccc2)Nc2c(C(=O)NC34CC5CC(CC(C5)C3)C4)cnn21,0.237 µg/mL

# Test system: not listed separately
# Experiment: Tmax in Crl:CD(SD) rat at 10 mg/kg, po administered with 0.5% methylcellulose suspension
# Type: ADME, organism-based
# Parameters: dose 10 mg/kg, route oral
# Details: in vivo
# Procedure, shortened: as §1
row,SMILES,Tmax
1,CC1(C)C[C@@H](c2ccccc2)Nc2c(C(=O)NC34CC5CC(CC(C5)C3)C4)cnn21,1.3 h

# Test system: not listed separately
# Experiment: Tmax in Crl:CD(SD) rat at 10 mg/kg, po administered with solubilized reagent
# Type: ADME, organism-based
# Parameters: dose 10 mg/kg, route oral
# Details: in vivo
# Procedure, shortened: as §1
row,SMILES,Tmax
1,CC1(C)C[C@@H](c2ccccc2)Nc2c(C(=O)NC34CC5CC(CC(C5)C3)C4)cnn21,0.67 h

# Test system: not listed separately
# Experiment: AUC in Crl:CD(SD) rat at 10 mg/kg, po administered with 0.5% methylcellulose suspension
# Type: ADME, organism-based
# Parameters: dose 10 mg/kg, route oral
# Details: in vivo
# Procedure, shortened: as §1
row,SMILES,AUC
1,CC1(C)C[C@@H](c2ccccc2)Nc2c(C(=O)NC34CC5CC(CC(C5)C3)C4)cnn21,0.591 µg·h/mL

# Test system: not listed separately
# Experiment: AUC in Crl:CD(SD) rat at 10 mg/kg, po administered with solubilized reagent
# Type: ADME, organism-based
# Parameters: dose 10 mg/kg, route oral
# Details: plasma
# Procedure, shortened: as §1
row,SMILES,AUC
1,CC1(C)C[C@@H](c2ccccc2)Nc2c(C(=O)NC34CC5CC(CC(C5)C3)C4)cnn21,1.27 µg·h/mL

# Test system: not listed separately
# Experiment: Mean residence time in Crl:CD(SD) rat at 10 mg/kg, po administered with 0.5% methylcellulose suspension
# Type: ADME, organism-based
# Parameters: dose 10 mg/kg, route oral
# Details: in vivo
# Procedure, shortened: as §1
row,SMILES,MRT
1,CC1(C)C[C@@H](c2ccccc2)Nc2c(C(=O)NC34CC5CC(CC(C5)C3)C4)cnn21,4.65 h

# Test system: not listed separately
# Experiment: Mean residence time in Crl:CD(SD) rat at 10 mg/kg, po administered with solubilized reagent
# Type: ADME, organism-based
# Parameters: dose 10 mg/kg, route oral
# Details: in vivo
# Procedure, shortened: as §1
row,SMILES,MRT
1,CC1(C)C[C@@H](c2ccccc2)Nc2c(C(=O)NC34CC5CC(CC(C5)C3)C4)cnn21,4.48 h
